Assay outcomes (PubChem BioAssay)
Hits are enriched below; roughly 2.6% of the tested compounds scored in any of these assays.
Yeast lifespan up: extends the lifespan of yeast; AID 775; 130,000 tested, 0.68% active; inhibition of the nicotinamide effect, % at 10 µM; S. cerevisiae growth with nicotinamide, OD615; deaD strain in restrictive glucose medium;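 active = inhibition above a set limit, placed 3 SD over the median of all compounds, cut at about 26% in these data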;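 also: 0% = nicotinamide-treated wells and 100% = cells grown without nicotinamide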
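Test system – modified budding yeast, DeaD strain · Compound – single dose 10 µM compound, 0.25% DMSO · Times – culture preincubation 4 h, compound exposure 48 h, both 30 °C · Detection – optical density (absorbance) at 615 nm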
Yeast growth inh: reduces growth of yeast BB579 in restrictive medium | S. cerevisiae BB579 growth, OD615, 48 h | inhibition, % at 10 µM | 140,000 tested, 0.51% active | AID 804;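 active = inhibition above a set limit, 3 SD over the mean compound inhibition, cut at about 44% in these data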
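Assay system – yeast BB579 (DeaD) · Dosing – single compound dose of 10 µM, 0.25% DMSO final · Detection – OD615 turbidity measurement · Buffer or medium – CSMM-D restrictive synthetic medium containing dextrose (glucose) · Benchmarks – positive control amphotericin B 10 µg/mL · Incubation – 48 h exposure, 30 °C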
RAM network inh: yeast RAM network inhibition. 190,000 tested, 1.8% active. AID 868. S. cerevisiae dse1pr::URA3 reporter, 5-FOA growth OD615, 2 d; analog-sensitive cbk1-as2 kinase mutant strain. inhibition, % at 50 µM;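 active = inhibition above a set limit, 3 SD over mean compound inhibition, cut at about 8.4% in these data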;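 also: 0% = DMSO-only wells with no growth and 100% = 10 µM 1-NA-PP1 full growth; inhibition rescues growth on 5-FOA so higher OD means more RAM inhibition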
* hit, by the source's call; · = not tested or not shown.

SMILES	Yeast lifespan up	Yeast growth inh	RAM network inh
COc1ccccc1NC(CC(=O)c1ccccc1)C(=O)OCC(=O)c1ccc(F)cc1 (stereo unspecified)	-0.4	-30.9	10.8*
CCc1ccc(CC2S/C(=C(\C#N)C(C)=O)NC2=O)cc1 (stereo unspecified)	44.5*	-2.9	2.6
N#Cc1c(-c2c(Cl)cccc2Cl)noc1/C=C/Nc1ccc(C(=O)O)cc1	·	·	8.6*
CCN(CC)C(=O)CCCC(=O)N(CC)CC	·	·	0.3
O=C(Nc1cc(C(F)(F)F)ccc1N1CCCCC1)c1ccc(Br)o1	-16.8	1.3	10.7*
COc1ccccc1NC(=O)COc1ccccc1C(=O)c1cnn(-c2ccccc2)c1	-6.8	-34.3	1.4
O=C(CNC(=O)c1ccco1)OC(C(=O)c1ccccc1)c1ccccc1 (stereo unspecified)	-8.0	-35.9	0.5
O=C(c1ccc(Br)cc1)c1sc(N2CCOCC2)nc1-c1ccccc1	·	·	9.4*
O=C(O)COc1ccc(=O)n(-c2ccccc2)n1	-6.5	3.2	0.2
CCc1cccc(NC(=O)c2cc(S(=O)(=O)N(C)C)ccc2N2CCCC2)c1	·	·	11.3*
O=C(COC(=O)/C=C/c1ccc(Cl)cc1)Nc1ccccc1	·	·	0.1
Nc1nc(SCC(=O)NCc2ccccc2Cl)[nH]c(=O)c1NC(=O)c1ccccc1F	1.8	-25.9	2.6
COc1ccc(-c2nc(CCl)cs2)cc1OC	·	·	-0.2
CCOc1cccc(-c2nn(-c3ccccc3)cc2/C=C(/C#N)C(=O)NCCCn2ccnc2)c1	-3.5	-60.0	5.7
Cc1c(N=Cc2cc(Br)cc(Br)c2O)cccc1C(=O)O	-12.6	98.0*	-2.4
Cc1ccc(NS(=O)(=O)c2cc(C(=O)NCCSC3CCCCC3)ccc2C)cc1	19.4	-33.7	4.5
CCCOC(=O)c1ccc(Oc2cn[nH]c2-c2ccc(OCC)cc2O)cc1	-26.1	63.8*	2.8
O=C(NCc1ccc(F)cc1)c1nc(-c2cccs2)no1	·	·	8.5*
CC1(C)CC(NC(=O)CCc2nnc(CCCCc3ccccc3)o2)CCO1 (stereo unspecified)	·	·	2.0
Cc1ccccc1OCC(=O)Nc1ccccc1-c1ccccc1NC(=O)COc1ccccc1C	7.6	-9.7	9.4*
O=C(Nn1c(-c2ccncc2)nc2ccccc2c1=O)c1ccc([N+](=O)[O-])cc1Cl	·	·	-0.5
O=C(Nc1ccccc1)c1ccc(-c2ccc(Br)cc2)o1	·	-20.8	2.7
COc1ccc(CN2C(=O)c3ccccc3C(/C=N/OCc3ccc(Cl)cc3)C2=O)cc1 (stereo unspecified)	-2.9	-32.5	10.3*
CC1CCCN(C(=S)Nc2ccc(F)cc2)C1 (stereo unspecified)	·	·	0.1
Cn1c(CCCCCN)nc2ccccc21	30.4*	-0.8	1.6
SMILES	Yeast lifespan up	Yeast growth inh	RAM network inh
CCOc1ccc(-c2[nH]ncc2-c2csc(C)n2)c(O)c1	0.4	-12.2	3.2
COc1ccc(NC(=O)c2cc3ccccc3o2)cc1	-10.9	-30.2	0.5
N#Cc1c(Nc2ccccc2)sc(C(=O)c2ccccc2)c1N	-21.7	-41.6	3.0
Cc1cccc(/N=C/c2c(O)n(Cc3ccc4c(c3)OCO4)c(=O)c3ccccc23)n1	·	·	3.4
COC(=O)c1c(NC(C)=O)sc(Cc2ccccc2)c1C	-10.1	-26.6	5.9
CC(NC(=O)CCCCCCN1C(=O)c2ccccc2C1=O)c1ccc2c(c1)CCCC2 (stereo unspecified)	6.8	-47.1	10.7*
COc1ccc(CNC(=O)CN(C(=O)CCC(=O)Nc2ccccn2)c2cccc(C)c2)cc1	·	·	10.2*
COc1cccc(/C=C/C(=O)c2cccc([N+](=O)[O-])c2)c1	·	·	0.9
CC(C)NCCCCOc1ccccc1-c1ccccc1	-0.3	-33.6	0.8
COc1ccccc1NC(=O)c1ccc(-c2ccc(Br)cc2)o1	-6.2	-56.3	10.8*
CCCCSc1nc2c(cc1C#N)CCC2	-15.9	-12.5	3.5
Cc1ccc(-c2nnc3n2N=C(c2ccccc2)CS3)cc1	-10.9	-24.6	3.8
COc1ccc(Cn2c(-c3ccc(C)cc3)nc3c(c(=O)c4ccccc4n3C)c2=O)cc1	4.6	-28.3	9.9*
O=C(NNc1ccccn1)C(c1ccccc1)c1ccccc1	·	·	0.9
CCCCNC(=O)c1ccccc1NC(=O)CCC	·	·	0.1
COCCNC(=O)c1ccccc1NC(=O)c1ccccc1SC	·	·	-0.2
CCOC(=O)c1ccc(NC(=O)COC(=O)Cc2csc(-c3ccccc3)n2)cc1	-6.1	-32.1	2.5
CC(=O)N(C(C)=O)c1c(C#N)c(C)n(-c2ccccc2)c1C(=O)c1ccccc1	32.0*	-52.2	3.8
CN1C(=O)C(C(=O)Nc2ccccc2F)c2ccccc21 (stereo unspecified)	44.5*	-13.8	0.3
Cc1ccc(C(=O)c2cc3ccccc3o2)cc1	-18.9	-22.8	1.1
CC(=O)Nc1ccc(NC(=O)C(Cc2ccccc2)NC(=O)C2CCC(C)CC2)cc1 (stereo unspecified)	-2.8	-45.4	4.4
COc1ccc(N2CCN(c3oc(Cc4ccccc4)nc3C#N)CC2)cc1	-24.0	-26.9	10.6*
CC(=O)Nc1nc(-c2ccc(Br)s2)cs1	-8.2	-74.9	2.4
COc1ccc(S(=O)(=O)Nc2ccc(C)cc2)cc1OC	-0.9	-12.1	-0.4
CC1(C)CC(CCNS(=O)(=O)c2ccccc2)(c2ccccc2)CCO1 (stereo unspecified)	4.0	-28.1	0.0
SMILES	Yeast lifespan up	Yeast growth inh	RAM network inh
CCCOC(=O)c1c(NC(=O)/C=C/c2cnn(C)c2C)sc(C(=O)OCC)c1C	-12.0	-36.2	1.4
CC(c1ccco1)N(C(=O)c1ccccc1NS(=O)(=O)c1cccc([N+](=O)[O-])c1)c1ccccn1 (stereo unspecified)	33.6*	-20.5	4.9
COc1ccc2ccccc2c1C(=O)/C=C\c1ccoc1	-2.3	-3.1	2.4
O=[N+]([O-])c1ccc(Sc2nc3ccccc3o2)c([N+](=O)[O-])c1	-11.3	98.9*	-1.2
OC(CON=C1c2ccccc2-c2ccccc21)CN1CCNCC1 (stereo unspecified)	·	·	1.0
O=C(N/N=C/c1cccc(OC(=O)c2ccco2)c1)c1ccc(F)cc1	5.1	-7.4	1.0
Cc1ccc(-c2nn(C(C)(C)C)c3ncnc(NS(=O)(=O)c4ccc([N+](=O)[O-])cc4)c23)cc1	·	·	0.6
Cc1cccc(OCC(=O)N/N=C\c2cn(C)c3ccccc23)c1	·	·	1.6
Cc1ccc(Cn2c(=N)n(CC(=O)c3ccccc3)c3ccccc32)cc1	·	·	-1.3
Cc1ccc(NC(=S)NCCSc2ccc(Cl)cc2)c(C)c1	1.0	42.5	10.9*
CC1(C)COC2(OC1)C(=O)Nc1ccccc12	·	·	0.7
Cc1ccccc1OCC(=O)OC(C(=O)c1ccccc1)c1ccccc1 (stereo unspecified)	-2.1	-34.8	10.2*
Cc1ccc(C)c(NC(=S)NCCSc2ccc(Cl)cc2)c1	-4.2	41.5	8.0
O=C(COC(=O)C(Cc1ccccc1)NC(=O)c1ccc(Cl)cc1)c1ccc(Cl)cc1 (stereo unspecified)	3.4	-16.6	9.1*
Clc1ccc(C2=Nn3c(nnc3-c3cccs3)SC2)cc1	·	4.2	2.8
CCOC(=O)N1CCC(NCc2c(C(=O)N(C)Cc3ccccc3)nc3ccccn23)CC1	·	·	1.7
